Wnt act: Wnt/beta-catenin pathway activators, primary screen, cell-based, plate reader, single point; Wnt/beta-catenin reporter cell assay, activator; AID 743398, 2014; activation, % at 9.35 µM; actives 1.2% (n = 300,000); in the data active = activation above about 30%, passing the limit was not always enough; inconclusive = no clear call, values can overlap the other calls;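 note: 0% = neutral control wells and 100% = positive control wells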
Cneo AK release: Cryptococcus neoformans cell lysis inducers, primary screen, AK release luminescence, single concentration. C. neoformans lysis, adenylate kinase release luminescence, 4 h; normalised: neutral wells 0, clomiphene wells 100. lysis activity, % at 15 µM. actives 0.2% (n = 360,000);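 active = mean lysis activity across replicates of at least 80%, whatever share of replicates individually reach that level; inactive = mean lysis activity below 80%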
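Assay system: log-phase C. neoformans yeast / Quantity: yeast cell density of 5 × 10^6 cells/mL / Medium: fresh YPD growth medium / Compound: single dose / Timing: static 4 h at 37 °C with compound, 1 h detection / Measured by: adenylate kinase release luminescence / Read-out: lysis from increased AK signal / Benchmarks: Clomiphene as positive lysis control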
HIV Env fusion: inhibitors of HIV-1 Env-driven cell-cell fusion, primary screen, HeLa-JRFL effector, CEM21 target cells, luciferase | inhibition, % at 12.3 µM | actives 1.1% (n = 360,000) | AID 651610, 2012;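 active = mean replicate inhibition score of at least 50 and every replicate individually at or above 50; inconclusive = only one of the two criteria met; inactive = mean below 50 and not all replicates reaching 50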;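 note: 0% = plate neutral controls and 100% = maraviroc near 300 nM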
ERAP1 HTS inh: human ERAP1 aminopeptidase inhibitors, primary screen, biochemical, single point, plate reader. Endoplasmic reticulum aminopeptidase 1 (Homo sapiens), Q9NZ08. recombinant ERAP1, Leu-AMC fluorescence, 60 min. inhibition, % at 10.7 µM. actives 0.15% (n = 340,000);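 active = mean replicate inhibition of at least 30%, or all replicates individually reaching that 30% level; inactive = mean below 30% and not every replicate reaching it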;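 note: 0% = neutral control wells and 100% = L-leucinethiol positive control wells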
Target sequence (Q9NZ08 whole entry, looked up): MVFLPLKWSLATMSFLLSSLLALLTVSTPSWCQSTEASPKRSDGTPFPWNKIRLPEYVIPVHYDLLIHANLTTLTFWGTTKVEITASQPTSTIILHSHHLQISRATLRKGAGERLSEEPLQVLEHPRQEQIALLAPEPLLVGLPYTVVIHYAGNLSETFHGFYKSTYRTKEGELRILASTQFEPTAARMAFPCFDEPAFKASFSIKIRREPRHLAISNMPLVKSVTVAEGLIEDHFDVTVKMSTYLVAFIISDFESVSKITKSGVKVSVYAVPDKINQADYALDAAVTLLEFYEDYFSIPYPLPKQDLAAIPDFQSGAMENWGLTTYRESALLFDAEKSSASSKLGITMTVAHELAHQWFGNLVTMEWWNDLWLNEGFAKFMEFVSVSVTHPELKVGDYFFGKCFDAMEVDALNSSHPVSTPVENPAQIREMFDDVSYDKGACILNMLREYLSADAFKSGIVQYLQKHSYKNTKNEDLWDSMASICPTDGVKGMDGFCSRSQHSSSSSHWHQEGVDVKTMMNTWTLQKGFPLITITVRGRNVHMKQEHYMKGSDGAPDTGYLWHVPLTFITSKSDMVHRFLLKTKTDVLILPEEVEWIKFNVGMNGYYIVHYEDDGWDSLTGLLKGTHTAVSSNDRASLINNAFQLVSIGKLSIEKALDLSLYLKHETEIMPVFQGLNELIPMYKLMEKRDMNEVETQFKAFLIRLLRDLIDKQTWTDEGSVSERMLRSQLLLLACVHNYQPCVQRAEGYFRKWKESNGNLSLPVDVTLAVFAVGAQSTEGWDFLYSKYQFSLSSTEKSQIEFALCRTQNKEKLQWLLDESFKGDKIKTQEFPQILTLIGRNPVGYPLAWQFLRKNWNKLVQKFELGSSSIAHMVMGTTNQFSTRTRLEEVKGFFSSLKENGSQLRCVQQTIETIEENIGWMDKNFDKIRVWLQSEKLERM
MITF act: activators of MITF-driven TRPM1 promoter reporter, primary screen, cell-based, SK-MEL-5, luciferase, single point; SK-MEL-5 TRPM1-promoter luciferase, 24 h; % of positive control, neutral wells = 0; AID 588334, 2011; activation, % at 12.5 µM; actives 0.75% (n = 300,000);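 active = mean activation of at least 80% with every replicate also reaching 80%; inconclusive = mean reaches 80% but some replicate falls short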;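 note: 0% = neutral control wells and 100% = parthenolide positive control wells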
esBAF inh: Bmi1 luciferase reporter increase in mESCs, primary screen, esBAF inhibitor project, mouse ES cells, Bmi1 luciferase knock-in, single point | 24 h; 100% = twice the neutral-well signal | reporter increase, % at 12.5 µM | actives 2% (n = 350,000) | AID 602393, 2012; in the data active = activation above about 40%; inconclusive = no clear call, values can overlap the other calls;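 note: 0% = median of the plate's neutral control wells and 100% = double that signal; a rise in the Bmi1 reporter signal indicates esBAF inhibition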
Starred values were filed as active, the others as inactive; i = inactive; ? = inconclusive; nt = no result given; [ ] = remark or other dose. The list is not random: actives were taken first. Their share in the collection is about 3.5%.

SMILES	Wnt act	Cneo AK release	HIV Env fusion	ERAP1 HTS inh	MITF act	esBAF inh
O=C(C[C@H]1C=C[C@H](NC(=O)C2CCC2)[C@@H](CO)O1)NC1CCC1	nt	91*	20[16.7 µM]	-1	nt	1
O=C(NCc1ccccc1)c1cccc(COc2cc(Cl)ccc2Cl)c1	11	0	-18	3	70	71*
O=[N+]([O-])c1ccc(C2CCCC/C2=N\OCc2cccc(F)c2)c([N+](=O)[O-])c1 (stereo unspecified)	nt	1	85*	nt	2	1
CN1C(=O)c2cc(NS(=O)(=O)c3cccc(F)c3)ccc2OC[C@@H]2O[C@@H](CC(=O)O)CC[C@H]21	nt	97*	nt	-4	nt	-5
O=C(OCC(=O)c1ccc[nH]1)c1ccc(C(F)(F)F)cc1	-7	0	12	-1	13	-1
Cc1ccnc(NC(=O)CNC(=O)COc2ccccc2)c1	38*	-1	-29	2	90*	74*
FC(F)(F)c1nc(N2CCCC2)ncc1-c1nnnn1-c1ccc(Cl)cc1	nt	nt	58*	nt	nt	-28
CCC(CO)Nc1ccn2nc(-c3cccs3)cc2n1 (stereo unspecified)	2	-1	-71	0	nt	55*
C[C@@H]1CN([C@@H](C)CO)C(=O)c2cc(-c3cccc(C#N)c3)cnc2O[C@H]1CN(C)Cc1ccncc1	nt	-3	-10[16.7 µM]	0	nt	1
COc1cccc(C(=O)Nc2ccc(C(=O)O)cc2)c1	nt	2	-82	nt	6	-4
CCCCn1c(N)c(N(CC(C)C)C(=O)c2cc(-c3ccc(OC)c(OC)c3)nc3ccccc23)c(=O)[nH]c1=O	1	nt	-18	1	-2	nt
COCn1c(COc2ccc3ccccc3c2)nc2ccccc21	nt	-11	nt	nt	?	79*
O=C(/C=C/c1ccc(O)cc1)c1ccccc1	38*	nt	-75	-1	69	59*
Cc1cc(C)cc(OCCn2nnc3ccccc32)c1	4	1	-5	-2	88*	26
Cc1ccc(NC(=O)CNC(=O)COc2ccccc2)nc1	-1	0	7	0	-3	-7
CCC(=O)C1CCCN(C(=O)CCc2nnc(-c3ccc(C(C)=O)s3)o2)C1 (stereo unspecified)	22	2	-35	2	49	83*
COc1cc(C(=O)O[C@H]2CC(C)=CC[C@@]3(C)CC[C@@](O)(C(C)C)[C@H]23)ccc1O	2	4	88*	-2	18	-2
Cc1ccccc1NC(=O)/C(C#N)=C/c1ccc[nH]1	9	0	-48	0	10	24
C[C@@H]1CN([C@@H](C)CO)S(=O)(=O)c2ccc(-c3cncnc3)cc2O[C@@H]1CN(C)C(=O)c1ccc2c(c1)OCO2	nt	-2	13[16.7 µM]	2	nt	-9
COc1cc2ccc(=O)oc2cc1O	0	3	nt	74*	3	-1
C[C@@H]1CN([C@@H](C)CO)C(=O)c2cc(NC(=O)Nc3ccc4c(c3)OCO4)ccc2O[C@@H]1CN(C)S(=O)(=O)c1cccs1	nt	0	-7[16.7 µM]	0	nt	9
CCc1nnc(NC(=O)c2ccc(-c3ccccc3Cl)o2)s1	nt	-3	-109	nt	nt	53*
O=C(Nc1ccc2c(c1)[C@@H]1C[C@H](CC(=O)N3CCc4ccccc4C3)O[C@@H](CO)[C@@H]1O2)c1ccc2c(c1)OCO2	nt	-15	26[16.7 µM]	0	nt	-2
O=C1[C@H](Cc2ccccc2)NCCCC[C@H](c2ccco2)N1Cc1ccccc1	-3	-3	74*	-5	-4	-8
C[C@@H]1CN([C@H](C)CO)C(=O)c2cc(NC(=O)Cc3ccccc3)ccc2O[C@@H](C)CCCCO[C@H]1CN(C)Cc1ccccc1	nt	5	8[16.7 µM]	2	nt	-4
SMILES	Wnt act	Cneo AK release	HIV Env fusion	ERAP1 HTS inh	MITF act	esBAF inh
C[C@@H]1CN([C@H](C)CO)C(=O)c2cc(NS(=O)(=O)c3ccc(Cl)cc3)ccc2O[C@@H](C)CCCCO[C@H]1CN(C)C(=O)Nc1ccc(C(F)(F)F)cc1	nt	-2	55*[16.7 µM]	0	nt	-16
CCC(=O)N(C)C[C@H]1Oc2cc(/C=C/c3ccccc3)ccc2S(=O)(=O)N([C@@H](C)CO)C[C@H]1C	nt	3	59*[16.7 µM]	2	nt	0
COc1ccccc1-n1nc(C)cc1N	-1	-3	-3	8	5	-6
OCc1cn(-c2ccccc2)nc1-c1ccco1	nt	-1	-21	nt	39	42*
O=C(Nc1ccc2c(c1)CCC2)Nc1ccccc1Cl	51*	-4	nt	0	68	79*
COc1ccc(S(=O)(=O)N(C)C[C@@H]2Oc3c(NS(=O)(=O)c4ccc(F)cc4)cccc3C(=O)N([C@H](C)CO)C[C@@H]2C)cc1	nt	0	-18[16.7 µM]	nt	nt	0
O=C(COc1ccc(Cl)cc1Br)NC1CC1	16	2	16	1	50	38
COCC(=O)N[C@@H]1CC[C@@H](CC(=O)N2CCCCC2)O[C@@H]1CO	nt	62	8[16.7 µM]	2	nt	-1
COc1ccc(-c2cc(C(=O)NC(C)C)no2)cc1	nt	nt	-109	nt	105*	nt
O=C1/C(=C/c2ccc(N3CCCC3)cc2)NC(=S)N1C1CC1	nt	-3	nt	nt	55	48*
O=C1CC(NS(=O)(=O)c2cccs2)CN1c1ccc(F)cc1 (stereo unspecified)	-3	nt	2	3	6	47*
O=C(COC(=O)c1cccnc1Cl)c1ccccc1	1	-1	nt	-2	52	44*
Cc1ccc(/C=C/C(=O)Nc2ccc(N(C)C)cc2)o1	nt	-6	-87	nt	115*	52*
COc1ccc(S(=O)(=O)N(C)C[C@H]2Oc3ccc(NS(=O)(=O)c4ccc(C)cc4)cc3C(=O)N([C@@H](C)CO)C[C@H]2C)cc1	nt	nt	nt	-2	nt	nt
CO[C@@H]1CN(C)C(=O)c2cc(NC(=O)C3CCC3)ccc2OC[C@@H](C)N(C)C[C@@H]1C	nt	nt	17[16.7 µM]	nt	nt	-6
CC(C)C#Cc1cnc2c(c1)C(=O)N([C@H](C)CO)C[C@H](C)[C@H](CN(C)C(=O)c1ccc3c(c1)OCO3)O2	nt	0	13[16.7 µM]	-1	nt	2
CCS(=O)(=O)Nc1ccc2c(c1)C(=O)N(C)C[C@H](OC)[C@H](C)CN(C(=O)c1ccc3c(c1)OCO3)[C@@H](C)CO2	nt	-2	6[16.7 µM]	2	nt	-3
CN(C)/C=N/c1cnc(C(=O)c2ccc(Cl)cc2)n1C	nt	0	nt	-3	?	45*

Screening results deposited in PubChem by Broad Institute.
